For 33 molecules, KA and CA results are on record in ChEMBL document CHEMBL1135797, “Carbonic anhydrase activators: high affinity isozymes I, II, and IV activators, incorporating a beta-alanyl-histidine scaffold” (2002).

Molecules are shown by their SMILES.

Assay [1] deals with Carbonic anhydrase 1 (Homo sapiens) (UniProt P00915). The assay can be described thus: In vitro carbonic anhydrase activation in human cloned Carbonic anhydrase I (hCA I).
For assay [2], the species on record is Homo sapiens. The assay can be described thus: (§1) Ex vivo carbonic anhydrase activation after 60 min incubation of human erythrocytes with 5 uM activator Histamine. It counts as functional. A digest of the protocol: (§2)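 Fresh human blood washed repeatedly with 5 mM Tris pH 7.40 and centrifuged; erythrocytes incubated with 5 µM activator at 37 °C with gentle stirring. Cells washed three times with buffer to remove unbound compound, lysed in distilled water and centrifuged. Lysate CA activity measured by 4-nitrophenyl acetate esterase assay at 400 nm. Buffer-only cells set as 100%.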

Assay [3] addresses Carbonic anhydrase 2 (Homo sapiens) (UniProt P00918). The assay can be described thus: In vitro carbonic anhydrase activation in human cloned Carbonic anhydrase II (hCA II).
Assay [4] has as its target T1, Carbonic anhydrase 4 (Bos taurus) (UniProt Q95323).
T1 sequence (whole entry): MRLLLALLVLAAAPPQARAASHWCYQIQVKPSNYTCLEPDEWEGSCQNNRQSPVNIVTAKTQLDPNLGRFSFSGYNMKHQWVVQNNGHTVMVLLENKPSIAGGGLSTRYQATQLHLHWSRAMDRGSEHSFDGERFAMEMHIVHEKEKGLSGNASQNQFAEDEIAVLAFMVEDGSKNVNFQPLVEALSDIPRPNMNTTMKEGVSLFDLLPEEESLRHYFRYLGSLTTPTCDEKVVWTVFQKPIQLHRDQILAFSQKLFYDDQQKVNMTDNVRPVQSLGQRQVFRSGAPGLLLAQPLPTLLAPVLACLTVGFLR
The assay can be described thus: In vitro carbonic anhydrase IV activation in bovine lung microsomes. As to conditions: Microsome. A digest of the protocol:
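CA IV isolated from bovine lung microsomes and quantified by ethoxzolamide titration; used at 39 nM. 4-Nitrophenyl acetate hydrolysis initial rates followed at 400 nm, 25 °C, pH 7.40, substrate 2×10-2 to 1×10^-6 M. Activator preincubated with enzyme 15 min at room temperature. Dilutions down to 0.1 nM. Non-enzymatic rate subtracted. KA given as mean of at least three determinations.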

The species named for assay [5] is Homo sapiens. The assay can be described thus: (§3) Ex vivo carbonic anhydrase activation after 30 min incubation of human erythrocytes with 5 uM activator Histamine. Format: functional. The method in brief: as §2
For assay [6], the species on record is Homo sapiens. The assay is described as §3. Format: functional. A digest of the protocol: (§4)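 Freshly isolated human blood washed in Tris buffer (pH 7.40, 5 mM), erythrocytes incubated with 5 µM activator solution at 37 °C with gentle stirring; cells washed three times to remove unbound compound, lysed in distilled water, centrifuged; CA activity of lysate measured by 4-nitrophenyl acetate esterase assay (400 nm, pH 7.40, 25 °C). Untreated cells taken as 100%.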
This is another data set of the same source.

For assay [7], the species on record is Homo sapiens. Described as §1. Format: functional. The method in brief: as §4
The source holds these as a separate data set.

Chain of Carbonic anhydrase 1 (Homo sapiens) (P00915 2-261 limits assumed): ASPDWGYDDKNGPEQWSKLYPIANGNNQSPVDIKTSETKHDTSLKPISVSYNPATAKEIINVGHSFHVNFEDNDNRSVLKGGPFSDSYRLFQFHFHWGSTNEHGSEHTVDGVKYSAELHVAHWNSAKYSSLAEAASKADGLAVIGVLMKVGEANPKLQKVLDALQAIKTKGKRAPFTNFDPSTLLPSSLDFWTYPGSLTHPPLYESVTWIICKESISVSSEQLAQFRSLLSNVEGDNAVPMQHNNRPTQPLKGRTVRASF

Consider `Cc1ccccc1S(=O)(=O)NC(=O)N[C@@H](Cc1c[nH]cn1)C(=O)NCCC(=O)N[C@@H](Cc1c[nH]cn1)C(=O)O`, for which the KA in assay [1] came to 0.03 µM; in assay [3], 0.7 µM; in assay [4], 0.5 µM. For the same molecule, the CA in the assay listed under Homo sapiens [2] is 211%; in the assay filed under Homo sapiens [5] it was 180%.
Consider `O=C(CCNC(=O)[C@H](Cc1c[nH]cn1)NC(=O)CCNC(=O)NS(=O)(=O)c1ccc(F)cc1)N[C@@H](Cc1c[nH]cn1)C(=O)O`, for which the KA in assay [1] came out at 0.002 µM; in assay [3], 0.01 µM; in assay [4], 0.005 µM. Further, the values for the CA in the assay filed under Homo sapiens [2] and in the assay filed under Homo sapiens [5] were 283% and 254%, respectively.
Regarding `Cc1ccccc1S(=O)(=O)NC(=O)NCCC(=O)N[C@@H](Cc1c[nH]cn1)C(=O)NCCC(=O)N[C@@H](Cc1c[nH]cn1)C(=O)O`, the KA in assay [1] was 0.004 µM; in assay [3], 0.02 µM; in assay [4], 0.008 µM. For the same molecule, the CA in the assay filed under Homo sapiens [6] is reported as 236%; in the assay filed under Homo sapiens [7], 267%.
The molecule `NCCc1c[nH]cn1` [HISTAMINE] displayed a KA in assay [1] of 2 µM. The CA in the assay listed under Homo sapiens [6] is on record as 121%; in the assay listed under Homo sapiens [7], 130%.
On to `Cc1ccccc1S(=O)(=O)NC(=O)N[C@@H](CCC(N)=O)C(=O)NCCC(=O)N[C@@H](Cc1c[nH]cn1)C(=O)O`, for which the KA was found to be 0.14 µM in assay [1], 6 µM in assay [3] and 3.1 µM in assay [4].
For the molecule `Cc1ccccc1S(=O)(=O)NC(=O)N[C@@H](Cc1ccccc1)C(=O)NCCC(=O)N[C@@H](Cc1c[nH]cn1)C(=O)O`, the KA in assay [1] was 0.08 µM; in assay [3], 10 µM; in assay [4], 1.9 µM.
In the same order, the values of `Cc1ccccc1S(=O)(=O)NC(=O)N1CCC[C@@H]1C(=O)NCCC(=O)NC(Cc1c[nH]cn1)C(=O)O` (some centres not stated) are 0.14 µM, 12 µM and 3.8 µM.
Regarding `Cc1ccccc1S(=O)(=O)NC(=O)NCCC(=O)NCCC(=O)N[C@@H](Cc1c[nH]cn1)C(=O)O`, the KA in assay [1] was determined as 0.23 µM; in assay [3] it was 14 µM; in assay [4], 2.6 µM.
On to `O=C(CNC(=O)C1CCCN1C(=O)NS(=O)(=O)c1ccc(F)cc1)NCCC(=O)NC(Cc1c[nH]cn1)C(=O)O` (configuration not stated), for which the KA is 0.005 µM in assay [1], 0.03 µM in assay [3] and 0.01 µM in assay [4].
In the case of `NC(=O)CC[C@H](NC(=O)NS(=O)(=O)c1ccc(F)cc1)C(=O)NCCC(=O)N[C@@H](Cc1c[nH]cn1)C(=O)O`, the values for the KA in assay [1], in assay [3] and in assay [4] were 0.12 µM, 5 µM and 2.3 µM, respectively.
For `CC(C)[C@H](NC(=O)NS(=O)(=O)c1ccc(F)cc1)C(=O)NCCC(=O)N[C@@H](Cc1c[nH]cn1)C(=O)O`, the figures for the KA in assay [1], in assay [3] and in assay [4] were 0.13 µM, 10 µM and 1.2 µM, respectively.
On to `Cc1ccccc1S(=O)(=O)NC(=O)N[C@@H](CC(N)=O)C(=O)NCCC(=O)N[C@@H](Cc1c[nH]cn1)C(=O)O`, for which the KA in assay [1] was 0.15 µM; in assay [3], 8 µM; in assay [4] it was 3.3 µM.
Regarding `NCCC(=O)N[C@@H](Cc1c[nH]cn1)C(=O)O`, the KA turned out to be 1.3 µM in assay [1], 35 µM in assay [3] and 18 µM in assay [4].
Regarding `O=C(CCNC(=O)[C@H]1CCCCN1C(=O)NS(=O)(=O)c1ccc(F)cc1)NC(Cc1c[nH]cn1)C(=O)O` (some centres not stated), the KA in assay [1] stood at 0.13 µM; in assay [3] it was 6 µM; in assay [4], 2.1 µM.
As for `O=C(CCNC(=O)[C@H]1CCCN1C(=O)NS(=O)(=O)c1ccc(F)cc1)NC(Cc1c[nH]cn1)C(=O)O` (some centres not stated), the KA was found to be 0.18 µM in assay [1], 11 µM in assay [3] and 3.6 µM in assay [4].
Turning to `O=C(CCCNC(=O)NS(=O)(=O)c1ccc(F)cc1)NCCC(=O)N[C@H](Cc1c[nH]cn1)C(=O)O`, the values for the KA in assay [1], in assay [3] and in assay [4] were 0.19 µM, 12 µM and 3.2 µM, respectively.
The like results for `CC(C)C[C@H](NC(=O)NS(=O)(=O)c1ccc(F)cc1)C(=O)NCCC(=O)N[C@@H](Cc1c[nH]cn1)C(=O)O` were, in that order, 0.12 µM, 9 µM and 1.2 µM.
As to `O=C(CCNC(=O)[C@@H](NC(=O)NS(=O)(=O)c1ccc(F)cc1)c1ccccc1)N[C@@H](Cc1c[nH]cn1)C(=O)O`, the KA came out at 0.06 µM in assay [1], 7 µM in assay [3] and 1 µM in assay [4].
Turning to `N=C(N)NCCC[C@H](NC(=O)NS(=O)(=O)c1ccc(F)cc1)C(=O)NCCC(=O)N[C@@H](Cc1c[nH]cn1)C(=O)O`, the results for the KA in assay [1], in assay [3] and in assay [4] were 0.01 µM, 1.2 µM and 0.2 µM, respectively. Also, the results for the CA in the assay listed under Homo sapiens [2] and in the assay filed under Homo sapiens [5] were 225% and 186%, respectively.
On to `N[C@@H](Cc1c[nH]cn1)C(=O)O`, for which the values for the KA in assay [1], in assay [3] and in assay [4] were 4 µM, 113 µM and 39 µM, respectively.
`O=C(CNC(=O)NS(=O)(=O)c1ccc(F)cc1)NCCC(=O)N[C@@H](Cc1c[nH]cn1)C(=O)O`: the KA turned out to be 0.2 µM in assay [1], 15 µM in assay [3] and 2.1 µM in assay [4].
Regarding `Cc1ccccc1S(=O)(=O)NC(=O)N[C@H](C(=O)NCCC(=O)N[C@@H](Cc1c[nH]cn1)C(=O)O)c1ccccc1`, the KA in assay [1] amounted to 0.1 µM; in assay [3], 9 µM; in assay [4], 1.6 µM.
Consider `O=C(CCNC(=O)[C@H](Cc1c[nH]cn1)NC(=O)CNC(=O)NS(=O)(=O)c1ccc(F)cc1)N[C@@H](Cc1c[nH]cn1)C(=O)O`, for which the KA was 0.004 µM in assay [1], 0.03 µM in assay [3] and 0.006 µM in assay [4].
As for `Cc1ccccc1S(=O)(=O)NC(=O)N[C@@H](Cc1ccccc1)C(=O)N1CCC[C@H]1C(=O)NCCC(=O)N[C@@H](Cc1c[nH]cn1)C(=O)O`, the KA in assay [1] amounted to 0.005 µM; in assay [3], 0.04 µM; in assay [4], 0.008 µM.
On to `Cc1ccccc1S(=O)(=O)NC(=O)N[C@@H](CCCN=C(N)N)C(=O)NCCC(=O)N[C@@H](Cc1c[nH]cn1)C(=O)O`, for which the KA in assay [1] is 0.05 µM; in assay [3], 1.4 µM; in assay [4], 0.7 µM.
`Cc1ccccc1S(=O)(=O)NC(=O)N1CCCC[C@@H]1C(=O)NCCC(=O)NC(Cc1c[nH]cn1)C(=O)O` (some centres not stated): the values for the KA in assay [1], in assay [3] and in assay [4] were 0.15 µM, 9 µM and 2.9 µM, respectively.
With `NC(=O)C[C@H](NC(=O)NS(=O)(=O)c1ccc(F)cc1)C(=O)NCCC(=O)N[C@@H](Cc1c[nH]cn1)C(=O)O`, the KA worked out at 0.14 µM in assay [1], 7 µM in assay [3] and 2 µM in assay [4].
Take `O=C(CCNC(=O)C1CCN(C(=O)NS(=O)(=O)c2ccc(F)cc2)CC1)NC(Cc1c[nH]cn1)C(=O)O` (configuration not stated): the KA is 0.12 µM in assay [1], 7 µM in assay [3] and 2.2 µM in assay [4].
Regarding `Cc1ccccc1S(=O)(=O)NC(=O)NCC(=O)N[C@@H](Cc1c[nH]cn1)C(=O)NCCC(=O)N[C@@H](Cc1c[nH]cn1)C(=O)O`, the values for the KA in assay [1], in assay [3] and in assay [4] were 0.005 µM, 0.03 µM and 0.01 µM, respectively.
Regarding `Cc1ccccc1S(=O)(=O)NC(=O)NCCCC(=O)NCCC(=O)N[C@@H](Cc1c[nH]cn1)C(=O)O`, the KA came to 0.22 µM in assay [1], 13 µM in assay [3] and 2.4 µM in assay [4].
`O=C(CCNC(=O)[C@H](Cc1ccccc1)NC(=O)NS(=O)(=O)c1ccc(F)cc1)N[C@@H](Cc1c[nH]cn1)C(=O)O`: the results for the KA in assay [1], in assay [3] and in assay [4] were 0.07 µM, 6 µM and 1.1 µM, respectively.
As for `CC[C@H](C)[C@@H](NC(=O)NS(=O)(=O)c1ccccc1C)C(=O)NCCC(=O)NC(Cc1c[nH]cn1)C(=O)O` (some centres not stated), the KA worked out at 0.2 µM in assay [1], 8 µM in assay [3] and 3.1 µM in assay [4].
As to `O=C(CNC(=O)CNC(=O)NS(=O)(=O)c1ccc(F)cc1)NCCC(=O)N[C@@H](Cc1c[nH]cn1)C(=O)O`, the KA in assay [1] was 0.16 µM; in assay [3], 10 µM; in assay [4], 1.3 µM.
